M1 antag – antagonists of rat M1 muscarinic receptor; CHO-M1 cells, Fluo-4 calcium, ACh EC80 antagonist mode; stronger effect = lower value; B-score at 10 µM; 64,000 tested, 3.4% active; AID 628, 2007;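 active means calcium fluorescence response, raw or row-and-column corrected B-score, differing from the plate sample mean either way at a set confidence level, mostly lower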
Target sequence (P08482 whole entry, looked up): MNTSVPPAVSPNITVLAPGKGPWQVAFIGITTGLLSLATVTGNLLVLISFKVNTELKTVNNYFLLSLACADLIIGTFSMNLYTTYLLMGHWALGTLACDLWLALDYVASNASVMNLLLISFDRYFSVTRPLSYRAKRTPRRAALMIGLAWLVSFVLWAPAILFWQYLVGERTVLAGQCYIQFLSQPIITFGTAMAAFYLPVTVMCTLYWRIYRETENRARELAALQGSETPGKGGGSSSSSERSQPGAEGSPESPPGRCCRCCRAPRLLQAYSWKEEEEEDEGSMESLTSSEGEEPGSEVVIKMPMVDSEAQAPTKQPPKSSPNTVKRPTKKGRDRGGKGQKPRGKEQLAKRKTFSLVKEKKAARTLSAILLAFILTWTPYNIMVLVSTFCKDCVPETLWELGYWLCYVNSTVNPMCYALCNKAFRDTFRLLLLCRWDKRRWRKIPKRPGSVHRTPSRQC
M1 agonist – M1 muscarinic receptor agonists, primary screen, CHO-M1 cells, Fluo-4 calcium, agonist mode; Muscarinic acetylcholine receptor M1; Fluo-4 calcium fluorescence; stronger effect = higher value; B-score at 10 µM; 64,000 tested, 3% active;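 active means fluorescence rise, raw or as B-score row- and column-corrected plate score, outside the 99.7% band of its plate's samples, either direction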
RORa activator – activators of orphan receptor RORA, primary screen, cell-based, luminescence; Nuclear receptor ROR-alpha (Homo sapiens), P35398; CHO-K1 Gal4-RORA LBD luciferase reporter; percent increase over mock-subtracted basal signal; activation, % at 10 µM; 65,000 tested, 1.5% active; AID 560, 2006;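 active means activation above the mean of all tested compounds plus 3 SD, cut at about 49% in these data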;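 further: 0% = DMSO-treated RORA cells and 100% = added signal equal to DMSO minus mock-transfected cells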
D1 allo mod – D1 CRE-luciferase signal change, two-sided – cell-based, HEK293 D1, dopamine EC30, D1 allosteric modulator project, primary screen; dopamine EC30 potentiation; actives deviate in either direction; B-score at 10 µM; 58,000 tested, 5.9% active;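 active means luminescence count or its row- and column-corrected plate score outside the 99.7% band of the plate's sample wells, on either side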
HePTP inhibitor – inhibitors of human HePTP phosphatase, primary screen, biochemical, absorbance, leukemia target | Tyrosine-protein phosphatase non-receptor type 7 (Homo sapiens), P35236 | recombinant HePTP phosphatase activity, OD absorbance | inhibition, % at 20 µM | 110,000 tested, 0.64% active; in the data active means inhibition above about 50%;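 further: plate controls were vehicle for no effect and reference inhibitor for full effect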
SF-1 act – activators of human SF-1, primary screen, cell-based, CHO-K1, Gal4-SF-1 LBD, luciferase luminescence. activation, % at 10 µM. CHO-K1 Gal4-SF-1 LBD luciferase reporter; % increase over DMSO SF-1-specific signal. Steroidogenic factor 1 (Homo sapiens), Q13285. 65,000 tested, 1.9% active;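 active means activation above the mean activation of all tested compounds plus 3 SD, cut at about 50% in these data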
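Test system: transient Gal4-SF-1 LBD reporter, CHO-K1; Amount: 4,000 CHO-K1 cells per well; Doses: 10 µM only; Timing: compound exposure 20 h at 37 °C; Signal: luciferase light emission; Read-out basis: percent activation relative to DMSO median and mock-transfected background; Control set: DMSO negative control and −SF1 background wells; Replicates: one test per compound.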
* = called active by the depositor; . = not tested or not shown; ! = repeats disagree. Compounds with a hit are over-represented: about 8.2% of the library has one in this group of screens.

SMILES | M1 antag | M1 agonist | RORa activator | D1 allo mod | HePTP inhibitor | SF-1 act
CCOC(=O)N1CCC(Nc2c(N3CCN(c4cc(Cl)ccc4C)CC3)c(=O)c2=O)CC1 | -0.6 | -0.99 | 13 | -1.4 | 6 | 6
CCCOC(=O)c1c(-c2ccc(OCC)cc2)csc1N | . | . | . | . | -10 | .
CCc1cc(C)nc2cc(-c3ccccc3)nn12 | . | . | . | . | -2 | .
COc1cccc(C(=O)Nc2ccc(C)cc2)c1 | -0.056 | -0.037 | 28 | -4.5* | 6 | 17
CC(C)c1cc(Nc2nccs2)cc(C(C)C)c1O | . | . | . | . | 84* | .
Nc1c(NCCN2CCOCC2)c2ccccc2oc1=O | -0.27 | -0.67 | 6 | -0.54 | 0 | -10
FC(F)(F)c1ccc2nnc(-c3cccc(OCc4ccccc4)c3)n2c1 | . | . | . | . | 101* | .
COc1ccc2sc(NC(=O)CC(C)C)nc2c1 | -0.63 | 0.24 | 23 | -0.93 | 3 | 66*
O=C(Nc1cccnc1)c1cc2nc(C3CC3)cc(C(F)(F)F)n2n1 | 1.3 | 0.059 | -11 | 1.3 | 10 | -3
COCCn1cc(C(=O)NCc2cccs2)c2c3ccccc3n(C)c2c1=O | -0.12 | 0.38 | -4 | 0.8 | -7 | -12
Cc1cc(C(=O)CSc2nnnn2-c2ccccc2)c(C)n1CC1CCCO1 (stereo not given) | 0.096 | -0.055 | 45 | 0.35 | -1 | 68*
CCOCCCn1c(=NC(C)=O)c(C(=O)OCC)cc2c(=O)n3ccccc3nc21 | 0.16 | -0.53 | 4 | 0.47 | -4 | -15
Cc1nnc(N2CCCCC2)c2ccccc12 | 0.096 | 1.5 | -2 | . | 10 | -13
CCC(=O)Nc1ccc(I)cc1Cl | . | . | . | . | 7 | .
CCOC(=O)c1sc(=NC(=O)c2cccc(OC)c2)n(C)c1C | -0.24 | 0.0033 | 33 | 0.55 | 2 | 57*
COCCn1c(CN2CCN(c3cccc(Cl)c3)CC2)nc2c1c(=O)n(C)c(=O)n2C | -0.031 | -0.2 | -6 | -3.5* | 14 | 20
O=C(NCCO)/C(=C\c1cccs1)NC(=O)c1ccccc1 | . | . | . | . | -7 | .
CC(=O)NS(=O)(=O)c1ccc(NC(=O)/C=C/c2ccc(F)cc2)cc1 | . | . | . | . | 74* | .
CCOC(=O)c1nnn(-c2nc(N3CCCC3)nc(N3CCCC3)n2)c1-c1ccccc1 | -0.027 | -0.21 | 8 | 2.3 | 2 | 24
COCC(C)NC(=O)c1noc2c1CCc1cc(OC)ccc1-2 (stereo not given) | -0.51 | 0.2 | 6 | -0.4 | 0 | 68*
CC(C)Cc1cc(C(=O)Nc2c(F)cc(F)cc2Br)no1 | -0.18 | -0.53 | -11 | -0.15 | 7 | 9
O=C(c1ccco1)N1CCN(c2ncnc3scc(-c4cccs4)c23)CC1 | -0.41 | 1.9* | 3 | 0.97 | -5 | 7
CCN(CCCn1c(SCC#N)nc2ccccc2c1=O)c1ccccc1 | -0.0044 | 1.7 | 3 | . | 8 | -7
Cc1ccc(C(=O)Nc2ccccn2)cc1 | . | . | . | . | -30 | .
Cc1ccc(NC2=NC3(CCCC3)N=C(N)N2)c(C)c1 | . | . | . | . | 0 | .
SMILES | M1 antag | M1 agonist | RORa activator | D1 allo mod | HePTP inhibitor | SF-1 act
O=C(c1ccc2c(c1)OCO2)N1CCN(c2ccc(Cl)cc2)CC1 | -1.2 | -1.3 | 27 | -0.69 | 102*! | 4
Cc1c(N2C(=O)CSC2c2ccccc2Cl)c(=O)n(-c2ccccc2)n1C (stereo not given) | . | . | . | . | -8 | .
COC(=O)CC(=O)CSc1nc2c(cc1C#N)CCCCC2 | -0.31 | -1.7 | 40 | . | 6 | 78*
COc1ccccc1CNC(=O)CN(C)CC(=O)Nc1cccc(F)c1 | 0.95 | 0.59 | -19 | 0.15 | 6 | -13
COc1ccccc1N(CC(=O)NC(C)c1ccccc1)S(=O)(=O)c1ccccc1 (stereo not given) | . | . | . | . | 2 | .
CCOC(=O)N1CCN(C(=O)c2cccc(NC(=O)c3ccco3)c2)CC1 | -0.54 | 0.3 | -20 | . | 8 | -1
O=C(O)c1ccc(Cl)c(-c2ccc(/C=N\Nc3ccc([N+](=O)[O-])cn3)o2)c1 | . | . | . | . | 54* | .
CCCC(=O)Nc1cc2nn(-c3ccc(C)cc3)nc2cc1C | . | . | . | . | 1 | .
Cn1c(SCc2ccccc2)nnc1-c1cccs1 | 0.93 | 2.3 | 50* | -0.86 | -7 | 57*
CC(C(=O)N(C)C)N(C#N)c1nc(N(C)C)nc(N(C)C)n1 (stereo not given) | 0.28 | 0.12 | -1 | -0.27 | 10 | -11
Brc1cnn(-c2nc(N3CCOCC3)nc(N3CCOCC3)n2)c1 | -0.38 | 0.88 | -29 | 3.6* | 8 | 15
CCOC(=O)c1cnc(SCc2ccccc2)nc1N | -0.43 | -0.17 | 51* | 0.45 | 1 | 67*
COc1ccc(NC2c3ccccc3C(=O)N2Cc2ccco2)cc1OC (stereo not given) | 0.92 | 0.45 | -10 | 2.2 | 9 | -2
FC(F)(F)c1cccc(-c2nnc3ccc(C(F)(F)F)cn23)c1 | 0.41 | 0.61 | -6 | 1.2 | -5 | -10
O=C(CCc1ccc(S(=O)(=O)N2CCOCC2)cc1)OCc1nc2ccccc2s1 | -0.43 | 0.64 | 10 | 2.6 | 5 | 59*
CC(=O)c1c(C)oc(C)c1CSCc1ccc(C(=O)O)o1 | 0.32 | -0.53 | 0 | -8.1* | 24 | 6
COCC(C)NCc1ccc(C)cc1C (stereo not given) | 0.1 | 0.55 | -25 | -0.49 | 12 | -9
COc1cc(NC(=O)COc2ccccc2C)c(OC)cc1Cl | . | . | . | . | 6 | .
COc1ccc(C(CNC(=O)c2ccc(OCC3CCCO3)cc2)N2CCOCC2)cc1 (stereo not given) | -0.031 | -0.16 | -2 | 1.2 | 0 | -5
CCC(CC)N1CCN(C(=O)c2cc(OC)c(OC)c(OC)c2)CC1 | . | . | . | . | 0 | .
Cc1ccc(C(=O)c2coc3ccc(O)c(CN4CCN(C)CC4)c23)cc1 | 0.55 | -0.011 | -1 | -3.1* | 1 | -15
Cc1ccc(/C=N/c2sc3c(c2C#N)CCCCC3)o1 | 0.45 | 0.14 | 12 | -3.7 | 3 | 54*
COc1ccc(OCCCSc2ncccn2)cc1 | 0.6 | 0.76 | 63* | . | -1 | 41
COc1cccc(-c2nnc(Nc3nc4c(F)cccc4s3)o2)c1 | -0.11 | 0.34 | 28 | -2.1 | . | 51*

From PubChem
